# Experimental data collected from several papers.
Compound,system,conditions,quantity,result
CC(C)n1cc(C#N)c2cc(-n3cc(C(=O)O)cn3)ccc21,"human, plasma","oral, 400 mg, single dose, fasted, healthy volunteers",AUC(0-inf),92000 ng·h/mL
CCc1nc2c(C)cc(N3CCN(CC(=O)N4CC(O)C4)CC3)cn2c1N(C)c1nc(-c2ccc(F)cc2)c(C#N)s1,"human, plasma","oral, 150 mg, fed, healthy volunteers",AUC(0-inf),6400 ng·h/mL
CN(C(=O)n1cnc(-c2ccc[n+]([O-])c2)c1)C1CCCCC1,"male cynomolgus monkey, plasma","oral, 0.1 mg/kg",Tmax,1 h
COc1cc(C(=O)NC2CCN(C)CC2)c(F)cc1Nc1ncc(C(F)(F)F)c(Oc2cccc3c2C(=O)N(C)C3)n1,"human, plasma","oral, 10 mg, multiple doses, once daily, steady state, patients",AUC,0.816 µM·h
COc1ccc([C@@H]2CN(C(=O)[C@@H](O)CO)C[C@@]2(C)[C@@H](C)O)cc1OC1CN(c2ccc(C)cn2)C1,"human, plasma","oral, 30 mg, single dose, healthy volunteers",AUC(0-inf),6330 ng·h/mL
CC(C)(NC(=O)O[C@@H]1CN2CCC1CC2)c1csc(-c2ccc(F)cc2)n1,"female CD-1 mouse, brain","intraperitoneal, 10 mg/kg, single dose",tissue/plasma ratio,0.86
O=C(O)C1CCN(c2ncc(-c3ccc4c(c3)OCCCO4)s2)CC1,"male Swiss mouse, brain","oral, 30 mg/kg, single dose",tissue/plasma ratio,0.028
CC(C)(O)c1ccccc1-c1ccc2[nH]c(/C=C/c3ccc(C(F)(F)F)cc3)nc2c1,"male human, plasma","oral, 2 mg, single dose, fasted",AUC(0-t),94.7 ng·h/mL
CC(C)(C)c1ccc(O)c(CN(Cc2cc(C(C)(C)C)ccc2O)C2CCC(NC(N)=O)CC2)c1 (centres unmarked),"male C57BL/6 mouse, brain","oral, 10 mg/kg, single dose",tissue/plasma ratio,0.64
Cn1c(=O)oc2ccc(-c3ccc(C[C@@H](C#N)NC(=O)[C@@H]4CNCCCO4)cc3)cc21,"male human, plasma","oral, 50 mg, single dose, healthy volunteers",AUC,17.6 µM·h
CCN(CC)C(=O)[C@@]1(c2ccccc2)C[C@H]1CN,"male cynomolgus monkey, plasma","oral, 30 mg/kg",Tmax,4 h
